# miR-122 sensor: miR-122 Renilla sensor signal increase in Huh7, primary screen, miR-122 inhibitor project, cell-based, single point, plate reader; Huh7 miR-122 Renilla luciferase sensor, 48 h; neutral wells = 0, positive control = 100; activation (reporter increase), % at 12.5 µM; 340,000 tested, 0.3% active; AID 602342, 2012;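 active means mean replicate activation score at least 90 and every replicate individually at or above 90; inconclusive means only one of the two criteria met; inactive means neither criterion met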;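 further: higher luciferase means less miR-122 activity so hits act as miR-122 inhibitors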
# DENV2 CPE: inhibitors of DENV2 cytopathic effect, primary screen, cell-based, plate reader, single concentration | DENV2-infected cells, cytopathic effect rescue | AID 651640, 2012 | 350,000 tested, 1.7% active | CPE inhibition, % at 9.99 µM; in the data active means CPE inhibition above about 20%, passing the limit was not always enough; inconclusive means no clear call, values can overlap the other calls; tested in BHK-21 cells
# Ecoli rRNA inh: reduced GFP signal of wild-type E. coli, primary screen, bacterial rRNA inhibitor project, GFP/RFP fluorescence, OD600, single point; E. coli WT GFP vs humanized-ribosome RFP mutants, 24 h; active compounds read low; DMSO median 0, no signal -100; AID 720706, 2013; 350,000 tested, 1.6% active; GFP signal change (wild-type ribosome), % (test concentration not listed);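 active means significant combined selectivity score with lowered wild-type GFP, culture density cut under 30%, mutant RFP and density less affected; inactive means any of these conditions unmet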
# E-selectin induc: E-selectin induction in HUVECs, primary screen, imaging, HUVEC, immunofluorescence imaging, single point; P16581; normalized: neutral wells 0, TNF-alpha wells 100; activation, % at 7.58 µM; 260,000 tested, 0.37% active;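 active means mean E-selectin-positive cell signal at least 10% of the positive control, reached in at least 60% of replicates, without over 20% cell loss; inconclusive means no rule given, readout overlaps actives, possibly toxicity-flagged; inactive means the rest, including those meeting only one limit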
# Target sequence (P16581 whole entry, looked up): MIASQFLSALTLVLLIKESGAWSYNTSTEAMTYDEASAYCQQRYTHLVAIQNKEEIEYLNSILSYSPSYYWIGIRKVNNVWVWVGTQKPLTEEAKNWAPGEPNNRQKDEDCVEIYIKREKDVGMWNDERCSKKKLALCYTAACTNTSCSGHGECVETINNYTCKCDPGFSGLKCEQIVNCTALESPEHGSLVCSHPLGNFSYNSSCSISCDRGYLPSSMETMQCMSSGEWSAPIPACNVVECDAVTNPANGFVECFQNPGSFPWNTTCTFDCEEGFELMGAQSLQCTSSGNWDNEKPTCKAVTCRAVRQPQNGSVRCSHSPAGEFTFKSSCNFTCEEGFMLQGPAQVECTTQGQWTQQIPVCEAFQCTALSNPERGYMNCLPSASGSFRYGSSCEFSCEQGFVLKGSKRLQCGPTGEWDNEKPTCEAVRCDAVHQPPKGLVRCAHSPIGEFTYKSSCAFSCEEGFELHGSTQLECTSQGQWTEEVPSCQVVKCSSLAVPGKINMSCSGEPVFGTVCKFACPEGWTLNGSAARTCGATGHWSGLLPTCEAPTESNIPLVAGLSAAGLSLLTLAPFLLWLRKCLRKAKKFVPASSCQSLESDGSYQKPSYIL
#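 material = human umbilical vein endothelial cells (HUVEC), E-selectin induction | quantity = 3,000 cells/well | medium = EGM-2 growth medium on 0.1% gelatin-coated wells | technique = immunofluorescence imaging | read-out basis = % PE-positive cells | control set = TNF-alpha positive control, DMSO neutral control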
# Cneo AK release: Cryptococcus neoformans cell lysis inducers, primary screen, AK release luminescence, single concentration; C. neoformans lysis, adenylate kinase release luminescence, 4 h; normalised: neutral wells 0, clomiphene wells 100; lysis activity, % at 15 µM; 360,000 tested, 0.2% active;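 active means mean lysis activity across replicates of at least 80%, whatever share of replicates individually reach that level; inactive means mean lysis activity below 80%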
#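 Test system: log-phase Cryptococcus neoformans yeast cells; Quantity: yeast cell density of 5 × 10^6 cells/mL; Buffer or medium: YPD; Doses: single compound concentration per well; Timing: 4 h at 37 °C static, read 1 h later; Measured by: AK luminescence; Read-out basis: lysis from increased AK signal; Control set: Clomiphene as positive control.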
# A number is an active result; – = inactive; ? = inconclusive; · = no result shown; [ ] = another dose, or the depositor's remark. A selection: hits, their analogues and other compounds. The true share with any hit is near 3.1%.
SMILES,miR-122 sensor,DENV2 CPE,Ecoli rRNA inh,E-selectin induc,Cneo AK release
Cc1ccc(S(=O)(=O)CC(=O)c2cc(C)c(O)c(C)c2)cc1,–,–,-24,–,–
O=C1c2ccccc2S(=O)(=O)c2cc(N3CCC(C(=O)N4CCCCC4)CC3)ccc21,·,–,-20.9,·,·
C[C@@H](NC(=O)C[C@@H]1CC[C@H]2[C@@H](COC[C@H](O)CN2C(=O)Nc2ccccc2)O1)c1ccccc1,–,113.2,–,–,–
C=CC[C@H](CC(=O)NCCO)C(=O)N[C@H](COC(=O)[C@@H](CC=C)Cc1ccc(F)cc1)C(C)(C)C,–,–,–,–,–
CCS(=O)(=O)c1ccc2oc(SCC(=O)NCCc3ccc(OC)cc3)nc2c1,·,–,–,·,·
COCCN(C(=O)Cc1cccs1)C(C(=O)NCc1ccc(OC)cc1)c1ccc(C)cc1 (stereo not drawn),–,·,·,·,–
C[C@H](O)C#Cc1cnc2c(c1)C(=O)N([C@@H](C)CO)C[C@@H](C)[C@@H](CN(C)C(=O)Cc1ccncc1)O2,–,·,–,–,114.8
CCOc1ccccc1N1CCN(C(=O)c2cc3ccccc3cc2OC)CC1,130,–,–,–,–
CCOc1ccc(C(=O)c2cc([N+](=O)[O-])ccc2N2CCOCC2)cc1,·,–,–,–,·
O=C(N[C@H]1CC[C@@H](CCNC(=O)c2cnccn2)O[C@H]1CO)c1ccc2c(c1)OCO2,–,–,–,–,–
O=C(COc1ccccc1Br)NCc1ccco1,–,·,·,·,–
COc1cccc(C(=O)Nc2ccc3c(c2)OC[C@@H](C)NC[C@H](C)[C@H](OC)CN(C)C3=O)c1,·,–,–,–,·
CC(=O)Nc1ccc(-c2csc(NCc3ccccc3)n2)cc1,·,–,–,–,·
Cc1ccc(S(=O)(=O)c2nnn3c2nc(N2CCOCC2)c2ccccc23)cc1C,·,25,–,·,–
Cc1c(NC(=O)NC2CCCCC2)cccc1[N+](=O)[O-],157,–,–,·,–
CN(CC(=O)Nc1ccccc1C(F)(F)F)Cc1c(O)ccc2ccccc12,–,–,-27,–,–
C[C@H](CO)N1C[C@H](C)[C@@H](CN(C)C(=O)Nc2ccc(C(F)(F)F)cc2)Oc2c(cccc2N(C)C)C1=O,–,–,–,·,–
CCOC(=O)/C(C)=N/Nc1nc(-c2ccc(NC(C)=O)cc2)cs1,–,–,-27,–,–
Cc1ccc(S(=O)(=O)NCc2ccccn2)c(C)c1,–,–,–,·,–
C[C@H]1CN([C@@H](C)CO)S(=O)(=O)c2ccc(/C=C/c3ccccc3)cc2O[C@H]1CN(C)C(=O)CN1CCOCC1,–,·,–,–,·
COC(=O)c1sccc1NC(=S)Nc1ccc(F)cc1,147,·,·,·,–
C[C@H]1CN([C@@H](C)CO)C(=O)c2cc(NC(=O)Nc3ccc(C(F)(F)F)cc3)ccc2O[C@@H]1CN(C)S(=O)(=O)c1ccccc1,–,–,–,132.6,·
CC(C)NC(=O)Nc1ccc2c(c1)C(=O)N([C@@H](C)CO)C[C@H](C)[C@@H](CN(C)S(=O)(=O)c1cccs1)O2,–,·,–,–,·
Nc1nonc1-n1nnc(C(=O)N/N=C/c2ccc(O)cc2)c1COc1ccc(F)cc1,–,–,-24,–,–
Cc1ccc(OCC(=O)NNC(=O)C2CCN(c3ncnc4sc(C)c(C)c34)CC2)cc1,·,–,–,–,·
SMILES,miR-122 sensor,DENV2 CPE,Ecoli rRNA inh,E-selectin induc,Cneo AK release
CCCC(=O)Nc1ccc2c(c1)OC[C@@H](C)N(Cc1cncnc1)C[C@@H](C)[C@H](OC)CN(C)C2=O,·,·,–,·,·
CCc1ccc(OCC(=O)O/N=C(\N)c2ccccn2)cc1,–,–,-22,–,–
CCN(CC)c1ccc2nc3ccc(N)cc3[n+](-c3ccccc3)c2c1,·,?,–,91.8,–
CCC(=O)N1CCCCN2[C@@H](CO)[C@H](c3ccc(-c4ccc(F)cc4)cc3)[C@@H]2C1,–,24.6,–,–,–
C[C@@H]1CCCCO[C@H](CN(C)C(=O)c2ccccc2)[C@@H](C)CN([C@H](C)CO)C(=O)c2cc(NS(=O)(=O)c3ccc(Cl)cc3)ccc2O1,–,–,–,–,–
O=C1CCCCn2nncc2COC[C@H](Cc2ccccc2)N1,·,·,–,·,·
COc1cccc(NC(=O)N[C@@H]2CC[C@H](CC(=O)N3CCCCC3)O[C@@H]2CO)c1,·,–,–,–,–
N#Cc1cc2c(nc1SCC(O)CS(=O)(=O)Cc1ccccc1)CCCC2 (stereo not drawn),–,–,-35.3,·,–
C[C@H](CO)N1C[C@H](C)[C@@H](CN(C)S(C)(=O)=O)Oc2ccc(NC(=O)CCCCCC(=O)Nc3ccccc3N)cc2CC1=O,–,–,–,36,–
CN1C(=O)c2cc(NC(=O)NCc3ccccc3)ccc2OC[C@H]2O[C@H](CC(=O)NCC3CCCCC3)CC[C@H]21,–,98,–,–,–
COc1ccc(C2c3sc(=O)[nH]c3SC3C4CCC(C4)C23)cc1 (stereo not drawn),–,·,·,·,·
COc1ccccc1NC(=O)N1CCCCN2[C@H](CO)[C@H](c3ccc(-c4cccc(C)c4)cc3)[C@@H]2C1,–,21.5,–,–,–
CC(=O)C[C@H]1c2cc(C(F)(F)F)ccc2S(=O)(=O)N1C1CCCC1,105,–,–,–,–
O=C(Nc1ccncc1)Nc1ccc(Cl)cc1Cl,–,71,–,–,–
CS(=O)(=O)N1CC2(C1)[C@@H](c1ccccc1)[C@H](CO)N2C(=O)C1CCC1,·,–,–,–,·
CC[N+](CC)(CC#Cc1ccccc1)CC#Cc1ccccc1,·,–,-44.6,–,·
O=C(OCC(=O)N1CCc2ccccc21)[C@@H]1CCCN1S(=O)(=O)c1ccccc1F,–,48.5,–,–,–
CCOc1ccc(CN(C)CC(=O)NCc2ccccc2)cc1,–,–,–,–,·
N=c1c2c(-c3ccccc3)c(-c3ccccc3)n(Cc3ccco3)c2ncn1CCO,–,·,·,·,–
CN1CCN(C(=O)C[C@@H]2CC[C@@H]3[C@H](COC[C@@H](O)CN3Cc3ccc4c(c3)OCO4)O2)CC1,–,99.8,–,–,–
COc1cccc(S(=O)(=O)N(C)C[C@@H]2Oc3cc(C4=CCCC4)ccc3S(=O)(=O)N([C@@H](C)CO)C[C@H]2C)c1,–,–,–,–,–

# Assay outcomes as filed in PubChem.
